Test results: ChEMBL document CHEMBL4842366, “Design, synthesis and structure-activity relationship studies of 4-indole-2-arylaminopyrimidine derivatives as anti-inflammatory agents for acute lung injury” (Eur J Med Chem, 2021)
Active and inactive are the calls of the source. No cut-off for these calls is given here.

Tests used:
HBE [1] = assay: Antiinflammatory activity in human HBE cells assessed as inhibition of LPS-induced IL-8 production at 5 uM pretreated with compound for 30 mins followed by LPS stimulation and measured after 24 hrs by ELISA; assay type: functional, cell-based; conditions: time 1470.0 min
Summary of the method: (§1)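 HBE cells were grown in RPMI-1640 with 10% FBS at 37 °C and 5% CO2. Cells were pretreated for 30 min with compound or indomethacin at 5 μM, then stimulated with LPS (100 μg/mL) for 24 h. IL-6 or IL-8 in the medium was measured by ELISA and normalized to total cell protein determined by BCA assay.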

[2] = Cytotoxicity against human HBE cells assessed as reduction in cell survival at 10 uM by MTT assay; assay type: cell-based
Summary of the method: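 HBE cells were seeded at 1 × 10^4 per well in RPMI-1640 with 10% FBS and exposed to compound at 10 μM. Viability was then read by MTT: MTT solution (5 mg/mL) for 4 h at 37 °C in the dark, formazan dissolved in DMSO, and absorbance read at 490 nm.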

HBE [3] = assay: Antiinflammatory activity in human HBE cells assessed as inhibition of LPS-induced IL-6 production at 5 uM pretreated with compound for 30 mins followed by LPS stimulation and measured after 24 hrs by ELISA; assay type: functional, cell-based; conditions: time 1470.0 min; summary of the method: as §1
[4] = Antiinflammatory activity in human HBE cells assessed as inhibition of LPS-induced IL-8 production at 5 uM pretreated with compound for 30 mins followed by LPS stimulation and measured after 24 hrs by ELISA relative to control; assay type: functional; conditions: 24.5 h, time 1470 min; summary of the method: as §1
[5] = Antiinflammatory activity in human HBE cells assessed as inhibition of LPS-induced IL-6 production at 5 uM pretreated with compound for 30 mins followed by LPS stimulation and measured after 24 hrs by ELISA relative to control; assay type: functional; conditions: 24.5 h, time 1470 min; summary of the method: as §1
[6] = Cytotoxicity against human HBE cells assessed as cell survival rate at 10 uM by MTT assay relative to control; assay type: cell-based; conditions: read-out: Survival
Summary of the method: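 HBE cells in RPMI-1640 with 10% FBS at 37 °C, 5% CO2, seeded at 1 × 10^4 cells per well. Compounds tested at 10 μM. After treatment, MTT (5 mg/mL) for 4 h at 37 °C in the dark, formazan dissolved in DMSO, absorbance read at 490 nm. Data as mean ± SEM.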

[7] = molecular target: T1, Epidermal growth factor receptor (Homo sapiens, UniProt P00533); assay: Inhibition of EGFR phosphorylation in human HBE cells incubated for 24 hrs by western blot analysis; assay type: cell-based
Summary of the method: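 HBE cells were treated with drug for 24 h, washed with cold PBS and lysed on ice for 30 min in buffer with protease and phosphatase inhibitors, then centrifuged at 12000 r/min, 4 °C, for 30 min. Protein was quantified by BCA and separated by SDS-PAGE. Blots were probed overnight at 4 °C with p-EGFR/EGFR antibodies, then secondary antibody (1:2000, 2 h), and detected by chemiluminescence.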

Mus musculus [8] = assay: Antiinflammatory activity against LPS-induced acute lung injury C57BL/6 mouse model assessed as reduction in TNF-alpha mRNA expression in lungs at 20 mg/kg, ip administered for 3 days and on day 4 treated 1 hr before LPS stimulation and measured after 18 hrs by SYBR green dye based RT-qPCR analysis; assay type: functional, organism-based; conditions: time 4.0 day
Summary of the method: (§2)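 Same LPS lung-injury protocol: n = 6 male C57BL/6 mice per group, 3 days of i.p. saline or compound, then intratracheal LPS (5 mg/kg) 1 h after the day-4 dose, and sacrifice at 18 h. Lung RNA was extracted with TRIZOL for real-time quantitative PCR, with mouse GAPDH primers alongside the target primers. Data are mean ± SEM; Student's t-test.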

Mus musculus [9] = assay: Antiinflammatory activity against LPS-induced acute lung injury C57BL/6 mouse model assessed as reduction in IL-6 mRNA expression in lungs at 20 mg/kg, ip administered for 3 days and on day 4 treated 1 hr before LPS stimulation and measured after 18 hrs by SYBR green dye based RT-qPCR analysis; assay type: functional, organism-based; conditions: time 4.0 day; summary of the method: as §2
Mus musculus [10] = assay: In vivo inhibition of MAPK phosphorylation in LPS-induced acute lung injury C57BL/6 mouse model assessed as inhibition of ERK phosphorylation in lungs at 20 mg/kg, ip administered for 3 days and on day 4 treated 1 hr before LPS stimulation and measured after 18 hrs by western blot analysis; assay type: functional, organism-based; conditions: time 4.0 day
Mus musculus [11] = assay: Antiinflammatory activity against LPS-induced acute lung injury C57BL/6 mouse model assessed as reduction in lung edema by measuring reduction in lung wet/dry ratio at 10 to 20 mg/kg, ip administered for 3 days and on day 4 treated 1 hr before LPS stimulation and measured after 18 hrs; assay type: functional, organism-based; conditions: dose 10-20 mg/kg, time 4.0 day
Summary of the method: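 Mice (male C57BL/6, n = 6/group) received i.p. saline or compound for 3 days, then intratracheal LPS 5 mg/kg 1 h after the day-4 dose, and were killed 18 h later. Lungs were weighed wet, dried at 60 °C for 48 h to constant weight, and the wet/dry ratio was calculated. Data are mean ± SEM; t-test.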

Mus musculus [12] = assay: (§3) Antiinflammatory activity against LPS-induced acute lung injury C57BL/6 mouse model assessed as improved alveolar structure in lungs at 20 mg/kg, ip administered for 3 days and on day 4 treated 1 hr before LPS stimulation and measured after 18 hrs by H and E staining based microscopic analysis; assay type: functional, organism-based; conditions: time 4.0 day
Summary of the method: (§4)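 Male C57BL/6 mice (20–25 g, SPF) in groups of n = 6 were given 0.9% saline or compound i.p. for 3 days. On day 4, LPS (5 mg/kg) was instilled intratracheally 1 h after dosing, and mice were killed 18 h later. Lungs were fixed in 4% paraformaldehyde, paraffin-embedded, cut at 5 μm, H&E-stained and photographed for pathology.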

Mus musculus [13] = assay: as §3, with “reduction in inflammatory cell infiltration” for “improved alveolar structure”; assay type: functional, organism-based; conditions: time 4.0 day; summary of the method: as §4
Mus musculus [14] = assay: Antiinflammatory activity against LPS-induced acute lung injury C57BL/6 mouse model assessed as reduction in total cell count in BALF at 10 to 20 mg/kg, ip administered for 3 days and on day 4 treated 1 hr before LPS stimulation and measured after 18 hrs; assay type: functional, organism-based; conditions: dose 10-20 mg/kg, time 4.0 day
Summary of the method: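 BALF was collected 18 h after intratracheal LPS (5 mg/kg) in male C57BL/6 mice (n = 6/group) given i.p. saline or compound for 3 days, with LPS 1 h after the day-4 dose. Lavage was done with 3 × 1 mL cold PBS and centrifuged at 800 g, 4 °C, for 10 min. The pellet was washed and resuspended in 10 mL PBS, and total cells were counted.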

Mus musculus [15] = assay: In vivo inhibition of MAPK phosphorylation in LPS-induced acute lung injury C57BL/6 mouse model assessed as inhibition of p38 phosphorylation in lungs at 20 mg/kg, ip administered for 3 days and on day 4 treated 1 hr before LPS stimulation and measured after 18 hrs by western blot analysis; assay type: functional, organism-based; conditions: time 4.0 day
Mus musculus [16] = assay: Antiinflammatory activity against LPS-induced acute lung injury C57BL/6 mouse model assessed as reduction in protein content in BALF at 10 to 20 mg/kg, ip administered for 3 days and on day 4 treated 1 hr before LPS stimulation and measured after 18 hrs by BCA assay; assay type: functional, organism-based; conditions: dose 10-20 mg/kg, time 4.0 day
Summary of the method: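 In male C57BL/6 mice (n = 6/group; i.p. dosing for 3 days; intratracheal LPS 5 mg/kg 1 h after the day-4 dose; killed at 18 h), lungs were lavaged three times with 1 mL cold PBS. BALF was spun at 800 g, 4 °C, for 10 min, and supernatant protein was measured by BCA assay.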

Mus musculus [17] = assay: Antiinflammatory activity against LPS-induced acute lung injury C57BL/6 mouse model assessed as reduction in iNOS mRNA expression in lungs at 10 to 20 mg/kg, ip administered for 3 days and on day 4 treated 1 hr before LPS stimulation and measured after 18 hrs by SYBR green dye based RT-qPCR analysis; assay type: functional, organism-based; conditions: dose 10-20 mg/kg, time 4.0 day; summary of the method: as §2
Mus musculus [18] = assay: Antiinflammatory activity against LPS-induced acute lung injury C57BL/6 mouse model assessed as reduction in IL-1beta mRNA expression in lungs at 20 mg/kg, ip administered for 3 days and on day 4 treated 1 hr before LPS stimulation and measured after 18 hrs by SYBR green dye based RT-qPCR analysis; assay type: functional, organism-based; conditions: time 4.0 day; summary of the method: as §2
Mus musculus [19] = assay: Antiinflammatory activity against LPS-induced acute lung injury C57BL/6 mouse model assessed as reduction in edema of lung tissue at 20 mg/kg, ip administered for 3 days and on day 4 treated 1 hr before LPS stimulation and measured after 18 hrs by H and E staining based microscopic analysis; assay type: functional, organism-based; conditions: time 4.0 day; summary of the method: as §4
[20] = molecular target: T1, Epidermal growth factor receptor; assay: Inhibition of human EGFR using poly(Glu:Tyr)(4:1) as substrate in presence of [gamma33P]ATP by radiometric HotSpot assay
Peritoneal macrophage = assay: Inhibition of LPS-induced NO production in mouse peritoneal macrophages measured after 24 hrs by Griess assay; assay type: functional, cell-based

T1 sequence (P00533 whole entry): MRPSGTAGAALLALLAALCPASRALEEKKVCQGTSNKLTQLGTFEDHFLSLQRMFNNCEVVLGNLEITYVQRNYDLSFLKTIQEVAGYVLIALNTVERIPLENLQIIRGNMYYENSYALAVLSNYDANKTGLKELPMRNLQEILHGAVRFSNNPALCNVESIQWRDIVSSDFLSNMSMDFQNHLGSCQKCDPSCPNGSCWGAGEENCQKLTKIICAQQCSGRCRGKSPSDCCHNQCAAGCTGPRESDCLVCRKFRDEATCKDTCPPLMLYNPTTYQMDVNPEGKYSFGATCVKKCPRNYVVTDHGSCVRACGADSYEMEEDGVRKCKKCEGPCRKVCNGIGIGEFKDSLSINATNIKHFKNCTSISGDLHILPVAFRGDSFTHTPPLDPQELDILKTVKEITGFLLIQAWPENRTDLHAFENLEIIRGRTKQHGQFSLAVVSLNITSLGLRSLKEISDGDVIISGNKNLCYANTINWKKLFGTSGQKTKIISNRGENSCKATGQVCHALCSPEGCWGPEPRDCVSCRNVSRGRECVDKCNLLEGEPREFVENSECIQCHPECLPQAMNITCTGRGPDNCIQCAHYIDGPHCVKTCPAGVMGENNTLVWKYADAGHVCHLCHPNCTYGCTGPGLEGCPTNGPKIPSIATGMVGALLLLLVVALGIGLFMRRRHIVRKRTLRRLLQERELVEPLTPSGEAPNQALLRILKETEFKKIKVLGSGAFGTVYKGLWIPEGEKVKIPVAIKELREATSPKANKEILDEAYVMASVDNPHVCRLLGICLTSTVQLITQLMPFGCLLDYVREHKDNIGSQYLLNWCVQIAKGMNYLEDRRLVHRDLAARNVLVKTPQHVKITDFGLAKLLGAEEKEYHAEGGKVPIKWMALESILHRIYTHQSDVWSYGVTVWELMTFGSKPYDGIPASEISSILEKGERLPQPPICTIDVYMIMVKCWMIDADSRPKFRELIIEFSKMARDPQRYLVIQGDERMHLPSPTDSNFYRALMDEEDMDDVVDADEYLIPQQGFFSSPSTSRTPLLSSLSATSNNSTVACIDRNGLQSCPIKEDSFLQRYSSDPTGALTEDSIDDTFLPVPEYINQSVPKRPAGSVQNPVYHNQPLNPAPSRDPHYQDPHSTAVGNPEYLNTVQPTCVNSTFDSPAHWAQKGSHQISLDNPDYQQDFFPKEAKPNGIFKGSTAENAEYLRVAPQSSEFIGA

Row | Compound | Activity (HBE [1]) | Activity [2] | Activity (HBE [3]) | inhibition at 5 µM [4] [%] | also measured
1 | COc1cc(N2CCOCC2)c(N)cc1Nc1nccc(-c2cn(C)c3ccccc23)n1.Cl | Active | Non-Toxic | Active | – | –
2 | COc1cc(N2CCN(C)CC2)c(N)cc1Nc1nccc(-c2cn(C)c3ccccc23)n1 | – | – | – | 65 | inhibition at 5 µM [5]: 62%; viability at 10 µM [6]: < 70%
3 | COc1cc(N(C)CCN(C)C)c([N+](=O)[O-])cc1Nc1nccc(-c2cn(C)c3ccccc23)n1 | Active | – | Active | – | viability at 10 µM [6]: < 70%
4 | COc1cc(N2CCCC2)c(N)cc1Nc1nccc(-c2cn(C)c3ccccc23)n1.Cl | – | Non-Toxic | – | 65 | inhibition at 5 µM [5]: 62%; inhibition [7]: Active
5 | COc1cc(N2CCCCC2)c(N)cc1Nc1nccc(-c2cn(C)c3ccccc23)n1.Cl | Active | Non-Toxic | Active | – | –
6 | COc1cc(N(C)CCN(C)C)c(N)cc1Nc1nccc(-c2cn(C)c3ccccc23)n1.Cl | – | Non-Toxic | – | 72 | Activity (Mus musculus [8]): Active; Activity (Mus musculus [9]): Active; inhibition (Mus musculus [10]): Active; Activity (Mus musculus [11]): Active; inhibition at 5 µM [5]: 62%; Activity (Mus musculus [12]): Active; Activity (Mus musculus [13]): Active; inhibition [7]: Active; Activity (Mus musculus [14]): Active; inhibition (Mus musculus [15]): Active; Activity (Mus musculus [16]): Active; Activity (Mus musculus [17]): Active; Activity (Mus musculus [18]): Active; Activity (Mus musculus [19]): Active
7 | CCCCN(CCCC)c1cc(OC)c(Nc2nccc(-c3cn(C)c4ccccc34)n2)cc1N.Cl | Active | Non-Toxic | Active | – | –
8 | COc1cc(N(C)CCN(C)C)c(NC(=O)CN=[N+]=[N-])cc1Nc1nccc(-c2cn(C)c3ccccc23)n1 | Active | Non-Toxic | Active | – | –
9 | COc1cc(F)c(N)cc1Nc1nccc(-c2cn(C)c3ccccc23)n1 | – | Non-Toxic | – | 49 | inhibition at 5 µM [5]: 63%; inhibition [7]: Active
10 | COc1cc(N(C)CCN(C)C)c(NC(=O)CCCN=[N+]=[N-])cc1Nc1nccc(-c2cn(C)c3ccccc23)n1 | – | Non-Toxic | Active | 88 | –
11 | COc1ccc2c(c1)c(CC(=O)O)c(C)n2C(=O)c1ccc(Cl)cc1 [INDOMETHACIN] | Active | Non-Toxic | Active | – | –
12 | COc1cc(N2CCCCCC2)c(N)cc1Nc1nccc(-c2cn(C)c3ccccc23)n1.Cl | Active | Non-Toxic | Active | – | –
13 | O=C(Nc1cncnc1Oc1cccc(C(F)(F)F)c1)c1ccc(F)cc1 | – | – | – | – | IC50 [20]: 2.98 µM; IC50 (Peritoneal macrophage): 20.8 µM
14 | CCN(CC)c1cc(OC)c(Nc2nccc(-c3cn(C)c4ccccc34)n2)cc1N.Cl | Active | Non-Toxic | Active | – | –
